Series [1] concerns the target Cyclin-dependent kinase 2/cyclin A (Homo sapiens) (UniProt P24941+P20248+P78396). Kind of series: Inhibition of CDK2/cyclin A at 10 uM. The format is protein-complex assay. In outline: (§1)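 Kinase panel run at Upstate (Dundee). Each compound was tested at 10 µM against each enzyme and reported as % inhibition.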
Series [2] has as its target Dual specificity tyrosine-phosphorylation-regulated kinase 1A (Homo sapiens) (UniProt Q13627). Kind of series: Inhibition of DYRK1a at 10 uM. A digest of the protocol:
as §1

Series [3] concerns the target AMP-activated protein kinase, AMPK (Homo sapiens) (UniProt P54646+O43741+P54619+Q9UGJ0+Q9Y478+Q13131+Q9UGI9). Kind of series: Inhibition of AMPK at 10 uM. The format is protein-complex assay. A digest of the protocol: as §1
For series [4], the target named is Protein kinase C alpha type (Homo sapiens) (UniProt P17252). Kind of series: Inhibition of PKCa at 10 uM. A digest of the protocol: as §1
Series [5] addresses Mitogen-activated protein kinase 11 (Homo sapiens) (UniProt Q15759). Kind of series: Inhibition of SAPK2b/p38--beta-2 at 10 uM. In outline:
as §1

A short description of series [6]: Oral bioavailability in rat. The format is ADME, organism-based. The note with it: Sprague-Dawley, in vivo. In outline: (§2)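 Male Sprague Dawley rats (6-10 weeks) received IV 1 mg/kg (10% DMSO/90% saline) and PO 10 mg/kg (1% CMC/0.5% Tween 80). Serial tail-vein plasma was taken up to 24 h (IV) or 72 h (PO) and analysed by LC/MS/MS (9 ng/mL to 20 µg/mL). Parameters were calculated non-compartmentally.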

For series [7], the target named is RAC-alpha serine/threonine-protein kinase (Homo sapiens) (UniProt P31749). Nature of the series: Inhibition of PKBa at 10 uM. A digest of the protocol: as §1
Chain of RAC-alpha serine/threonine-protein kinase (Homo sapiens) (P31749 whole entry): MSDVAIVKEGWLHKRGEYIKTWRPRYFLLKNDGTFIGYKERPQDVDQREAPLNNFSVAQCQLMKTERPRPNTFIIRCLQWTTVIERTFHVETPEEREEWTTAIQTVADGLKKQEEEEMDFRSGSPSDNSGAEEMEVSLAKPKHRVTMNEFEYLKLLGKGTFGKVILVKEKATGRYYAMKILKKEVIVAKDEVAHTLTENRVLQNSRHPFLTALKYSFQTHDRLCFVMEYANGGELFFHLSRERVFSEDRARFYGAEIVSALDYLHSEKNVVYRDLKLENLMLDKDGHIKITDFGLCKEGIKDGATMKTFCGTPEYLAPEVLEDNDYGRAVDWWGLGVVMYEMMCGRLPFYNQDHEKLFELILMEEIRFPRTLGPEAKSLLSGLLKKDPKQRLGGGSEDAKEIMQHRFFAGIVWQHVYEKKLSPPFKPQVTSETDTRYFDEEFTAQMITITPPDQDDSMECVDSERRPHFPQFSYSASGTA
For series [8], the system named is Malme-3M. Nature of the series: Inhibition of cellular viability of Malme-3M cells. The format is functional, Homo sapiens.
Series [9] can be described thus: Clearance in rat. It counts as ADME, organism-based. The note with it: Sprague-Dawley, in vivo. A digest of the protocol:
as §2

The target of series [10] is Rho-associated protein kinase 2 (Homo sapiens) (UniProt O75116). Nature of the series: Inhibition of ROCK 2 at 10 uM. A digest of the protocol: as §1
Chain of Rho-associated protein kinase 2 (Homo sapiens) (O75116 whole entry, looked up): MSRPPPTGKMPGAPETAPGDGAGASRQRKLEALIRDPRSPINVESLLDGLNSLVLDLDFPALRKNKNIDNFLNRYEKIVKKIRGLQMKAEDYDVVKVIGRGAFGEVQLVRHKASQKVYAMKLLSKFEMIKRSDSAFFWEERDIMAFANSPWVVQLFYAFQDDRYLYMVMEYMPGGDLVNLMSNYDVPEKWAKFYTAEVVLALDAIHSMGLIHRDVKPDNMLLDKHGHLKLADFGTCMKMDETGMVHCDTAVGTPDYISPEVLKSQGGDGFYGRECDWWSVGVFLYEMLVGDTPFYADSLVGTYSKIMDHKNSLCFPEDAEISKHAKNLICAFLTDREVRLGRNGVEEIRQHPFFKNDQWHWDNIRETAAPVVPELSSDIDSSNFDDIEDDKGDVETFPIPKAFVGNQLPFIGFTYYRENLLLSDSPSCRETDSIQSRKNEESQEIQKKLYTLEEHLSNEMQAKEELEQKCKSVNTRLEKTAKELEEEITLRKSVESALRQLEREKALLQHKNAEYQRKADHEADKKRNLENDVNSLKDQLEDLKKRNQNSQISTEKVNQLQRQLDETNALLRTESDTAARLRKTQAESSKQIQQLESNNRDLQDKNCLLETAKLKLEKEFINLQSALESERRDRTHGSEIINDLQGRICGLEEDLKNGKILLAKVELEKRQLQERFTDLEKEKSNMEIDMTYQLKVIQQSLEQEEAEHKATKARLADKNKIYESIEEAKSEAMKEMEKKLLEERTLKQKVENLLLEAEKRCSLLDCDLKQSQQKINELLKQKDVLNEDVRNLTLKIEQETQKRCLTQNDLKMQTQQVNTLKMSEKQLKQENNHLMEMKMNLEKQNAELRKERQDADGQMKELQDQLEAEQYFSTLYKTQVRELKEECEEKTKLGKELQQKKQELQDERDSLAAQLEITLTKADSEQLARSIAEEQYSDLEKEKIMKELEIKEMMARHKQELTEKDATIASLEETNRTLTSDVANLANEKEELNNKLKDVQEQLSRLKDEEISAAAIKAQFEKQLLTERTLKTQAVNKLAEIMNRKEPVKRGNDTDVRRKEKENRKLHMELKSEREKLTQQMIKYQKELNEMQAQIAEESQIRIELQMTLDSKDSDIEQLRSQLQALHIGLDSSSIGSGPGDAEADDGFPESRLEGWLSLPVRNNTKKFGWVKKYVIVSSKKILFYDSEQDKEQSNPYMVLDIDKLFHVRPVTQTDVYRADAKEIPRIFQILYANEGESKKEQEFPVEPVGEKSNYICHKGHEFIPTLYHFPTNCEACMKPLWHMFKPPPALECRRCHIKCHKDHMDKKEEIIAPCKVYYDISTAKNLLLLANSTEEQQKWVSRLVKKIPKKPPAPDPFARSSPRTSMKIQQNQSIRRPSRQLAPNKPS
Series [11] concerns HT-29. Kind of series: Inhibition of ERK phosphorylation in HT29 tumor bearing NCr-nu/nu mice after 4 hrs at 10 mg/kg, po. The format is functional. The note with it: Mus musculus, HT-29, 4 h.
Series [12] concerns the target Tyrosine-protein kinase Lck (Homo sapiens) (UniProt P06239). Kind of series: Inhibition of LCK at 10 uM. In outline: as §1
In series [13] the target is Mitogen-activated protein kinase 8 (Homo sapiens) (UniProt P45983). Nature of the series: Inhibition of JNK/SAPK1c at 10 uM. A digest of the protocol: as §1
Chain of Mitogen-activated protein kinase 8 (Homo sapiens) (P45983 whole entry): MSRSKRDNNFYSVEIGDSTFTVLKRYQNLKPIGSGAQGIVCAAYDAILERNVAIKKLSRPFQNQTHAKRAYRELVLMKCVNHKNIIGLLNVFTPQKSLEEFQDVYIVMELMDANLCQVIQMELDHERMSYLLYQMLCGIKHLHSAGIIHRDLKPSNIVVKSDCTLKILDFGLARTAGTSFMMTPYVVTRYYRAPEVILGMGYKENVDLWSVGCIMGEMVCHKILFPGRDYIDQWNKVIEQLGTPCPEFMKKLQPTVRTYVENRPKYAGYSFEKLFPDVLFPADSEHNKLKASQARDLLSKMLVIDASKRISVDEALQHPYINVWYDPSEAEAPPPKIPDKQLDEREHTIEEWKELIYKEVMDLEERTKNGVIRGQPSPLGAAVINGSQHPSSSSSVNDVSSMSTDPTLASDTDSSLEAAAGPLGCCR
Series [14] has as its system Malme-3M. Nature of the series: Inhibition of basal ERK phosphorylation in Malme-3M cells. The format is functional, Homo sapiens.
In series [15] the target is Dual specificity mitogen-activated protein kinase kinase 1 (Homo sapiens, UniProt Q02750). Nature of the series: Inhibitory activity against MEK1.
Chain of Dual specificity mitogen-activated protein kinase kinase 1 (Q02750 whole entry): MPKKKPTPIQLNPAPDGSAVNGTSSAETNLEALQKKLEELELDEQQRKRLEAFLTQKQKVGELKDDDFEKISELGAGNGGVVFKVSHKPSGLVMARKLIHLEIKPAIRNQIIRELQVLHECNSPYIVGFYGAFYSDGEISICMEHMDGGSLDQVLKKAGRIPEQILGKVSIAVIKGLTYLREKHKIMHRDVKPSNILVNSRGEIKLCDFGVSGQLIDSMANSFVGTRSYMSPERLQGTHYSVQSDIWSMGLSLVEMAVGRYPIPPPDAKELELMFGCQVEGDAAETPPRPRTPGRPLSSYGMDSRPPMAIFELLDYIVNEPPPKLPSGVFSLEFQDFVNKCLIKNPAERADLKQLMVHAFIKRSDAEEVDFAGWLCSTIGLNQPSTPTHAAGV

Chain of Mitogen-activated protein kinase 11 (Homo sapiens) (Q15759 whole entry): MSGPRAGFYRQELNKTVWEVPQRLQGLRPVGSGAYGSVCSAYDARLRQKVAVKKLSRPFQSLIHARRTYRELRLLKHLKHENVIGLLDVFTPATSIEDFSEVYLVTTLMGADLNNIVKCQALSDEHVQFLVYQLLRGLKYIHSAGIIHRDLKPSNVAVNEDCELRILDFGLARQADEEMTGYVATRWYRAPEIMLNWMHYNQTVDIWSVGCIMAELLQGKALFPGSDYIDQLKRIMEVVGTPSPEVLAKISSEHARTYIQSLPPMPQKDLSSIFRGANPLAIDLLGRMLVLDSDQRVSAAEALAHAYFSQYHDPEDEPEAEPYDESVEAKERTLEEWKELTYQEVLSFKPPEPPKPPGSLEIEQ
Chain of Tyrosine-protein kinase Lck (Homo sapiens) (P06239 2-509 limits assumed): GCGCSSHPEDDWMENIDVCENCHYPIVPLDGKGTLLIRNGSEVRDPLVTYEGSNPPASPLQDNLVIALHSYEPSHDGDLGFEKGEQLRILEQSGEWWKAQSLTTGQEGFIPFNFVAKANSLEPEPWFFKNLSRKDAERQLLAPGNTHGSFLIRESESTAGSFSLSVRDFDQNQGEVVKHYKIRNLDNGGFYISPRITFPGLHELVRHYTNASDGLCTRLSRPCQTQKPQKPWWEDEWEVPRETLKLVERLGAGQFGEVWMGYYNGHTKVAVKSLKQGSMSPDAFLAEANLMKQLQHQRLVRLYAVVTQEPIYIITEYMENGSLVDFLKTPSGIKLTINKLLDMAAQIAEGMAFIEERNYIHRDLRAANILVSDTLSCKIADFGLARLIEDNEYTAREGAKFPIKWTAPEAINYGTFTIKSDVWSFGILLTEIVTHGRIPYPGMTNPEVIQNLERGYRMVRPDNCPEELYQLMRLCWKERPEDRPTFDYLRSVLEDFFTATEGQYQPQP

On to `CCONC(=O)c1cn(C)c(=O)c(C)c1Nc1ccc(Br)cc1F`, for which the inhibition – broadly, the drop in the measured response relative to a control, in per cent – in series [1] came out at 20%; in series [2], 15%; in series [3], 2%; in series [4], 7%; in series [5], 13%; in [7], 6%. Also, the inhibition in [10] worked out at 13%; in series [12] it was 9%; in [13], 23%. Besides, in [6], the bioavailability (in general, dose-corrected exposure relative to a reference, in per cent) was 80%. The Activity is recorded as 118 nM in series [8] and 10.6 nM in series [14]. The clearance – broadly, a measure of how efficiently the substance is removed, as volume per time – in [9] is 0.114 L/h/kg. In [11], the inhibition in vivo – broadly, the share of the control response that was lost under treatment – at 10 mg/kg was above 80%.

With `Cc1c(Nc2ccc(Br)cc2F)c(C(=O)NOCCO)cn(C)c1=O`, the inhibition is 9% in series [1]; 10% in series [2]; 19% in [3]; -3% in series [4]; 16% in series [5]; -4% in series [7]. For the same molecule, the inhibition in series [10] was 13%; in [12], 13%; in [13], 23%. The same molecule returned a bioavailability in series [6] of 53%. Also, the results for the Activity in series [8] and in [14] were 11 nM and 2 nM, respectively. In series [9], the clearance was 0.48 L/h/kg. For the same molecule, half-maximal inhibition in series [15] (IC50) was put at 0.018 µM. The molecule also returned an inhibition in vivo at 10 mg/kg in series [11] above 80%.

Regarding `CONC(=O)c1cn(C)c(=O)c(C)c1Nc1ccc(Br)cc1F`, the inhibition is 8% in series [1]; 2% in series [2]; -4% in [3]; 0% in [4]; 5% in series [5]; 12% in series [7]. Moreover, the inhibition in [10] is 10%; in series [12] it was -1%; in [13], 7%. In [6], this molecule gave a bioavailability of 73%. The Activity was 265 nM in [8] and 39 nM in series [14]. The molecule further gave a clearance in series [9] of 0.09 L/h/kg. Further, in series [15], half-maximal inhibition (IC50) required 0.105 µM. In series [11], this molecule showed an inhibition in vivo at 10 mg/kg above 80%.

For the origin of these results see ChEMBL document CHEMBL1147738, “Potent and selective mitogen-activated protein kinase kinase (MEK) 1,2 inhibitors. 1. 4-(4-bromo-2-fluorophenylamino)-1- methylpyridin-2(1H)-ones” (J Med Chem, 2006).
